Reference: ChEMBL document CHEMBL1124671, “Carboxyalkyl dipeptides with atrial natriuretic factor potentiating and antihypertensive activity” (J Med Chem, 1989)
Calls of active or inactive are those of the source. The calls are words filed in the database; no cut-off is given here.

Legend:
[1] = biological target: T1, Natriuretic peptides A (Rattus norvegicus) (UniProt P01161); assay: Compound was administered subcutaneously to spontaneously hypertensive rats (SHR) and evaluated for the ability to potentiate atrial natriuretic factor (ANF)
T1 sequence (whole entry): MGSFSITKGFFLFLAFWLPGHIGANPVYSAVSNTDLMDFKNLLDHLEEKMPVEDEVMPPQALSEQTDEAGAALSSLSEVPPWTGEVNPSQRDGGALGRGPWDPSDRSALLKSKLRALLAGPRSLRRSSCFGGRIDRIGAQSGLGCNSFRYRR
Outline: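 Conscious SHR given 30 mg/kg s.c. 30 min before an i.v. challenge of 30 μg/kg ANF 103–125; mean arterial pressure followed, with vehicle-treated controls. Value is the maximum increase in hypotensive response to ANF over the control group.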

[2] = biological target: T2, Angiotensin-converting enzyme (Rattus norvegicus, UniProt P47820); assay: Compound was evaluated for the ability to inhibit Angiotensin I converting enzyme in rat
T2 sequence (P47820 whole entry): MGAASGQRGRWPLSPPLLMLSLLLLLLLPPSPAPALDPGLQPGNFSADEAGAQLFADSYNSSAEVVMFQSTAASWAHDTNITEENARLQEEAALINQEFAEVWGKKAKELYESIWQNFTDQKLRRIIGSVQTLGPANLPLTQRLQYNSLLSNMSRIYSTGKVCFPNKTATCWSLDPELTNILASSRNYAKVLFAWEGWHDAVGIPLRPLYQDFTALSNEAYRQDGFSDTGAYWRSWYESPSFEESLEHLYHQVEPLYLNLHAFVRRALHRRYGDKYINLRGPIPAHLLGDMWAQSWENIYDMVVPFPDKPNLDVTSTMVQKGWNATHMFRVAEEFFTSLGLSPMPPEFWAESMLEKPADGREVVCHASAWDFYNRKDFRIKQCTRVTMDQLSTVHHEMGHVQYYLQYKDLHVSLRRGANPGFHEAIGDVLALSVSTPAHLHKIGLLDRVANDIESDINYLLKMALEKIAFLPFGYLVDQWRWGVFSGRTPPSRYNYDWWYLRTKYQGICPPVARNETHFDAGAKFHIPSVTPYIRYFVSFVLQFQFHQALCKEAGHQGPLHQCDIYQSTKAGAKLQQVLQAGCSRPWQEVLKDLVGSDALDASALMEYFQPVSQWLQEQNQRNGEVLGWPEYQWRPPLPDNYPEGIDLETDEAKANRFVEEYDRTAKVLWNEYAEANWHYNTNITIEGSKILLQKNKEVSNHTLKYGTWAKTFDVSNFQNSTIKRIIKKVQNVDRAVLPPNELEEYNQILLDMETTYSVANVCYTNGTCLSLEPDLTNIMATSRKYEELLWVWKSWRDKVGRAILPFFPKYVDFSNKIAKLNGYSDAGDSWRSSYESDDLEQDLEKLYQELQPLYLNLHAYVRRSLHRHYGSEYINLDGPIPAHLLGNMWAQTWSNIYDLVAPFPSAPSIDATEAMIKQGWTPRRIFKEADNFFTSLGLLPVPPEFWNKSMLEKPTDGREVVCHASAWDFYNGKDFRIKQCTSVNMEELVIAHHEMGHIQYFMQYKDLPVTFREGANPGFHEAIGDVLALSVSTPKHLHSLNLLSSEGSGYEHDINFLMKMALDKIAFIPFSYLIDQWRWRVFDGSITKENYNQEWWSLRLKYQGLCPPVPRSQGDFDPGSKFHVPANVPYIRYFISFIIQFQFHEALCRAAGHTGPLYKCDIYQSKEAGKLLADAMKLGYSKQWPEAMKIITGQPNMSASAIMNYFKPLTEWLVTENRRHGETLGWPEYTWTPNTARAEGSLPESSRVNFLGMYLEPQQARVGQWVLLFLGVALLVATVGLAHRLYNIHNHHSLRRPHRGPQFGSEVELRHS

Neprilysin = biological target: T3, Neprilysin (Oryctolagus cuniculus, UniProt P08049); assay: Compound was evaluated for the ability to inhibit neutral endopeptidase purified from rabbit kidney
T3 sequence (P08049 whole entry): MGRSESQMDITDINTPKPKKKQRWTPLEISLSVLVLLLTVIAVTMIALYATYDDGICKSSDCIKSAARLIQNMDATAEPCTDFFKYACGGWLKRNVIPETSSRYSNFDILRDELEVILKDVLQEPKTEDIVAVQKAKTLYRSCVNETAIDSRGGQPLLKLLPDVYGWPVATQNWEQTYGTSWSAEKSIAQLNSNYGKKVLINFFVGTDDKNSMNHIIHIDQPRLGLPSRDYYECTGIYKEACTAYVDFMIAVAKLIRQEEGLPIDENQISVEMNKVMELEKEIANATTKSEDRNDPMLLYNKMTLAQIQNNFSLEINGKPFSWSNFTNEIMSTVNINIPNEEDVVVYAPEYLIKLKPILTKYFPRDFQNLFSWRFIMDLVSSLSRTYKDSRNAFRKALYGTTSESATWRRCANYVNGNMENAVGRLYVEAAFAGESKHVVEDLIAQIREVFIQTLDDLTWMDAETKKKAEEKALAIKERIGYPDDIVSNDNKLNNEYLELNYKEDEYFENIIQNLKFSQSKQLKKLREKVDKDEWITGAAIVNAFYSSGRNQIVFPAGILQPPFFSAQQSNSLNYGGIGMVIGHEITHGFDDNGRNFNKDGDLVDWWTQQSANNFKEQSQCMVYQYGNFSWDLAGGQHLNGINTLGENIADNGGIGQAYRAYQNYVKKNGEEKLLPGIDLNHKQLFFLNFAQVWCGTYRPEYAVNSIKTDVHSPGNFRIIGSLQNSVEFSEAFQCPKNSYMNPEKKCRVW
Outline: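 Enzyme: purified rabbit kidney neutral endopeptidase (NEP).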

[3] = biological target: T1, Natriuretic peptides A (Rattus norvegicus); details: Cardiac atrium

Structure (SMILES) | Delta blood pressure [1] [mmHg] | IC50 [2] [nM] | IC50 (Neprilysin) [nM] | Delta blood pressure [3]
O=C(O)[C@H](CCc1ccccc1)N[C@@H](Cc1ccccc1)C(=O)NC[C@H](O)C(=O)O (stereo in doubt; 6e) [listing 1 of 2 here] | 35 |  |  | 
O=C(O)[C@H](CCc1ccccc1)N[C@@H](Cc1ccccc1)C(=O)NC[C@H](O)C(=O)O (stereo in doubt; 6e) [listing 2 of 2 here] |  | > 1000 | 15 | 
O=C(O)[C@H](CO)NC(=O)[C@H](Cc1ccccc1)N[C@@H](CCc1ccccc1)C(=O)O |  | 320 | 393 | inactive
O=C(O)[C@H](Cc1ccccc1)N[C@@H](Cc1ccccc1)C(=O)NC[C@H](O)C(=O)O | 17 | > 1000 | 11 | 
O=C(O)[C@H](O)CNC(=O)[C@H](Cc1ccccc1)N[C@@H](CCc1ccccc1)C(=O)O | 28 | 640 | 21 | 
O=C(O)CCNC(=O)[C@H](Cc1ccccc1)N[C@@H](Cc1ccccc1)C(=O)O | 20 | > 1000 | 20 | 
O=C(O)[C@H](CCc1ccccc1)N[C@@H](Cc1ccccc1)C(=O)NC[C@H](O)C(=O)O (stereo in doubt; 6d) [listing 1 of 2 here] |  | > 1000 | 11 | 
O=C(O)[C@H](CCc1ccccc1)N[C@@H](Cc1ccccc1)C(=O)NC[C@H](O)C(=O)O (stereo in doubt; 6d) [listing 2 of 2 here] | 25 |  |  | 
O=C(O)CCNC(=O)[C@H](Cc1ccccc1)N[C@@H](CCc1ccccc1)C(=O)O | 17 | > 1000 | 16 | 
